Experimental data as given in ChEMBL document CHEMBL4028833, “Novel non-trimethoxylphenyl piperlongumine derivatives selectively kill cancer cells” (Bioorg Med Chem Lett, 2017).

What follows are compounds tested on A549 (assay: Antiproliferative activity against human A549 cells after 72 hrs by MTT assay). Settings: A549, 72 h.
Assay type: functional, cell-based
Summary of the method: (§1)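 Cell growth inhibition was read by MTT assay, and IC50 values were reported.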
`O=C(/C=C/c1ccoc1)N1CCC=C(Cl)C1=O` gave an IC50 of 11 µM.
With `O=C1C(Cl)=CCCN1C(=O)c1ccco1` the IC50 was 18.6 µM.
With `O=C(/C=C/C(=O)N1CCC=C(Cl)C1=O)N1CCC=C(Cl)C1=O` the IC50 was 8.6 µM.
With `O=C(/C=C/c1ccco1)N1CCC=C(Cl)C1=O` the IC50 was 8.3 µM.
Work on `O=C1C(Cl)=CCCN1C(=O)c1cnc2ccccc2c1` yielded an IC50 of 10.6 µM.
Work on `O=C1C(Cl)=CCCN1C(=O)c1cccnc1` yielded an IC50 of 8.64 µM.
For `O=C1C(Br)=CCCN1C(=O)c1cnc2ccccc2c1`, the IC50 was > 100 µM.

The compounds below were run on SK-HEP1 (assay: Antiproliferative activity against human SKHEP1 cells after 72 hrs by MTT assay). Settings: SK-HEP1, 72 h.
Assay type: functional, cell-based
Summary of the method: as §1
Compound `O=C(/C=C/c1ccoc1)N1CCC=C(Cl)C1=O` has an IC50 of 2.78 µM.
`O=C1C(Cl)=CCCN1C(=O)c1ccco1` showed an IC50 of 13.6 µM.
For `O=C(/C=C/C(=O)N1CCC=C(Cl)C1=O)N1CCC=C(Cl)C1=O`, the IC50 was 3.96 µM.
`O=C(/C=C/c1ccco1)N1CCC=C(Cl)C1=O` was tested, and the IC50 was 1.27 µM.
Compound `O=C1C(Cl)=CCCN1C(=O)c1cnc2ccccc2c1` has an IC50 of 3.52 µM.
In the case of `O=C1C(Cl)=CCCN1C(=O)c1cccnc1`, the IC50 is reported as 4.83 µM.
In the case of `O=C1C(Br)=CCCN1C(=O)c1cnc2ccccc2c1`, the IC50 is reported as 75.2 µM.

These compounds were tested on U2OS (assay: Antiproliferative activity against human U2OS cells after 72 hrs by MTT assay). Settings: not given.
Assay type: functional, cell-based
Summary of the method: as §1
`O=C(/C=C/c1ccoc1)N1CCC=C(Cl)C1=O` gave an IC50 of 2.26 µM.
Compound `O=C1C(Cl)=CCCN1C(=O)c1ccco1` has an IC50 of 8.6 µM.
`O=C(/C=C/C(=O)N1CCC=C(Cl)C1=O)N1CCC=C(Cl)C1=O` was tested, and the IC50 was 7.29 µM.
For `O=C(/C=C/c1ccco1)N1CCC=C(Cl)C1=O`, the IC50 was 1.47 µM.
`O=C1C(Cl)=CCCN1C(=O)c1cnc2ccccc2c1` was tested, and the IC50 was 6.63 µM.
Compound `O=C1C(Cl)=CCCN1C(=O)c1cccnc1` has an IC50 of 5.67 µM.
With `O=C1C(Br)=CCCN1C(=O)c1cnc2ccccc2c1` the IC50 was 97.5 µM.

These compounds were tested on MDA-MB-231 (assay: Antiproliferative activity against human MDA-MB-231 cells after 72 hrs by MTT assay). Settings: MDA-MB-231, 72 h.
Assay type: functional, cell-based
Summary of the method: as §1
`O=C(/C=C/c1ccoc1)N1CCC=C(Cl)C1=O` showed an IC50 of 4.97 µM.
`O=C1C(Cl)=CCCN1C(=O)c1ccco1` showed an IC50 of 19.2 µM.
For `O=C(/C=C/C(=O)N1CCC=C(Cl)C1=O)N1CCC=C(Cl)C1=O`, the IC50 was 5.04 µM.
In the case of `O=C(/C=C/c1ccco1)N1CCC=C(Cl)C1=O`, the IC50 is reported as 5.52 µM.
Compound `O=C1C(Cl)=CCCN1C(=O)c1cnc2ccccc2c1` has an IC50 of 8.68 µM.
In the case of `O=C1C(Cl)=CCCN1C(=O)c1cccnc1`, the IC50 is reported as 4.83 µM.
For `O=C1C(Br)=CCCN1C(=O)c1cnc2ccccc2c1`, the IC50 was > 100 µM.

What follows are compounds tested on SAOS-2 (assay: Antiproliferative activity against human Saos2 cells after 72 hrs by MTT assay). Settings: SAOS-2, 72 h.
Assay type: functional, cell-based
Summary of the method: as §1
`O=C(/C=C/c1ccoc1)N1CCC=C(Cl)C1=O` was tested, and the IC50 was 1.15 µM.
In the case of `O=C1C(Cl)=CCCN1C(=O)c1ccco1`, the IC50 is reported as 3.86 µM.
With `O=C(/C=C/C(=O)N1CCC=C(Cl)C1=O)N1CCC=C(Cl)C1=O` the IC50 was 0.82 µM.
`O=C(/C=C/c1ccco1)N1CCC=C(Cl)C1=O` was tested, and the IC50 was 0.28 µM.
`O=C1C(Cl)=CCCN1C(=O)c1cnc2ccccc2c1` showed an IC50 of 2.96 µM.
In the case of `O=C1C(Cl)=CCCN1C(=O)c1cccnc1`, the IC50 is reported as 2.55 µM.
Compound `O=C1C(Br)=CCCN1C(=O)c1cnc2ccccc2c1` has an IC50 of 26.7 µM.

These compounds were tested on WI-38 (assay: Cytotoxicity against human W138 cells after 72 hrs by MTT assay). Settings: WI-38, 72 h.
Assay type: cell-based
Summary of the method: as §1
`O=C(/C=C/c1ccoc1)N1CCC=C(Cl)C1=O` was tested, and the IC50 was > 100 µM.
In the case of `O=C1C(Cl)=CCCN1C(=O)c1ccco1`, the IC50 is reported as > 100 µM.
In the case of `O=C(/C=C/C(=O)N1CCC=C(Cl)C1=O)N1CCC=C(Cl)C1=O`, the IC50 is reported as 89.5 µM.
For `O=C(/C=C/c1ccco1)N1CCC=C(Cl)C1=O`, the IC50 was > 100 µM.
`O=C1C(Cl)=CCCN1C(=O)c1cnc2ccccc2c1` was tested, and the IC50 was > 100 µM.
For `O=C1C(Cl)=CCCN1C(=O)c1cccnc1`, the IC50 was 31 µM.
For `O=C1C(Br)=CCCN1C(=O)c1cnc2ccccc2c1`, the IC50 was > 100 µM.

Each compound was assayed on HCT-116 (assay: Antiproliferative activity against human HCT116 cells after 72 hrs by MTT assay). Settings: HCT-116, 72 h.
Assay type: functional, cell-based
Summary of the method: as §1
In the case of `O=C(/C=C/c1ccoc1)N1CCC=C(Cl)C1=O`, the IC50 is reported as 4.37 µM.
For `O=C1C(Cl)=CCCN1C(=O)c1ccco1`, the IC50 was 5.89 µM.
`O=C(/C=C/C(=O)N1CCC=C(Cl)C1=O)N1CCC=C(Cl)C1=O` was tested, and the IC50 was 4.2 µM.
`O=C(/C=C/c1ccco1)N1CCC=C(Cl)C1=O` gave an IC50 of 4.49 µM.
`O=C1C(Cl)=CCCN1C(=O)c1cnc2ccccc2c1` was tested, and the IC50 was 10.2 µM.
In the case of `O=C1C(Cl)=CCCN1C(=O)c1cccnc1`, the IC50 is reported as 3.84 µM.
`O=C1C(Br)=CCCN1C(=O)c1cnc2ccccc2c1` was tested, and the IC50 was > 100 µM.
